Retention_time and Drug metabolism data for 3 compounds are collected here from ChEMBL document CHEMBL3525967, “In vitro glucuronidation of the antibacterial triclocarban and its oxidative metabolites” (Drug Metab Dispos, 2012).

Data set [1] is described as follows: Drug metabolism in microsomes (unknown origin) assessed as retention time treated with 10 uM triclocarban by LC-UV-MS method. In kind it is ADME, Microsome.
The test system of another data set is Liver microsome. Put plainly: Drug metabolism in human liver microsomes assessed as glucuronidation incubated for 5 mins prior to UDPGA addition measured after 5 to 30 mins by LC-UV analysis. The format is ADME. In outline:
(§1)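 Microsomes or Sf-9 Supersomes (5 µg protein in 200 µL 100 mM potassium phosphate pH 7.4) pre-treated with alamethicin on ice 15 min; substrate 10 µM final (2% DMSO), MgCl2 and saccharolactone 10 mM each; 5 min preincubation at 37 °C, then UDPGA to start. Samples taken at 5, 10, 15, 30 min (or 2, 5, 10, 15 min) into ACN with internal standard; LC-UV-ESI-MS/MS.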
(In general: Liver microsomes are a subcellular fraction often used to study metabolism.)

The nature of data set [2]: Drug metabolism in cynomolgus monkey liver microsomes assessed as glucuronidation incubated for 5 mins prior to UDPGA addition measured after 5 to 30 mins by LC-UV analysis. The format is ADME, Macaca fascicularis. In outline: as §1
A short description of data set [3]: Drug metabolism in B6C3F1 mouse liver microsomes assessed as glucuronidation incubated for 5 mins prior to UDPGA addition measured after 5 to 30 mins by LC-UV analysis. The format is ADME. In outline:
as §1

Data set [4] is described as follows: Drug metabolism in human kidney microsomes assessed as glucuronidation incubated for 5 mins prior to UDPGA addition measured after 5 to 30 mins by LC-UV analysis. In kind it is ADME. In a few lines: as §1
Data set [5] can be described thus: Drug metabolism in human intestinal microsomes assessed as glucuronidation incubated for 5 mins prior to UDPGA addition measured after 5 to 30 mins by LC-UV analysis. The format is ADME, Intestine, Microsome. In a few lines: as §1
In data set [6] the target is T1, UDP-glucuronosyltransferase 1A8 (Homo sapiens, UniProt Q9HAW9).
T1 sequence (Q9HAW9 whole entry): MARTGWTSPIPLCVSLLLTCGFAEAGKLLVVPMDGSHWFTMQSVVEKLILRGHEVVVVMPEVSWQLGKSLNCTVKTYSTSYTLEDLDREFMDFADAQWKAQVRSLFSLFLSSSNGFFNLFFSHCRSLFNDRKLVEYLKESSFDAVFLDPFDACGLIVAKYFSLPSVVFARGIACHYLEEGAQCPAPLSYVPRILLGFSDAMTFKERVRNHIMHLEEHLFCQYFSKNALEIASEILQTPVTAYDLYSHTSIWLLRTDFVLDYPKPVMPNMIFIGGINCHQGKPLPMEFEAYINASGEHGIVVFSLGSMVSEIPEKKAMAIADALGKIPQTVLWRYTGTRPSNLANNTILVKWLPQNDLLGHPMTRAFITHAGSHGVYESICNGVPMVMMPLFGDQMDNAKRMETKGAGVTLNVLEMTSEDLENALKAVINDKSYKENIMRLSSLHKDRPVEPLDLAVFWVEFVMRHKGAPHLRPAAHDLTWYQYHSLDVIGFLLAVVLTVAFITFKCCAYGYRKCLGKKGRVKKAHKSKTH
Put plainly: Drug metabolism assessed as human UGT1A8-mediated glucuronidation expressed in baculovirus infected insect sf9 cells incubated for 5 mins prior to UDPGA addition measured after 5 to 30 mins by LC-UV analysis. The format is ADME. In outline:
as §1

For data set [7], the target named is T2, UDP-glucuronosyltransferase 1A9 (Homo sapiens, UniProt O60656).
T2 sequence (O60656 whole entry): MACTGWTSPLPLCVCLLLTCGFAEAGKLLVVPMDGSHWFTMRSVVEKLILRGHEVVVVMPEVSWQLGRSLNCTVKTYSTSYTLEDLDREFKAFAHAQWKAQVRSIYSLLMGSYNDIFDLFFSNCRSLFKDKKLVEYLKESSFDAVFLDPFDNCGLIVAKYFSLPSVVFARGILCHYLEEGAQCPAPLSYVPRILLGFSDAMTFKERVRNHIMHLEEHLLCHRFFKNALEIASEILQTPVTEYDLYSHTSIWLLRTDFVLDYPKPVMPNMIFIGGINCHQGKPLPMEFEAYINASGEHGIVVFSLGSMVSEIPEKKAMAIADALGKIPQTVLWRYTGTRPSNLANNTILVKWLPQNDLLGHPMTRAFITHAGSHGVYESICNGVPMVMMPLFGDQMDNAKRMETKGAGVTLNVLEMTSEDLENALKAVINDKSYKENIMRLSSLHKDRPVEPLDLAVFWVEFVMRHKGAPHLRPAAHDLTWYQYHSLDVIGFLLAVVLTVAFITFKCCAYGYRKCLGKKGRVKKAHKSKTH
Put plainly: Drug metabolism assessed as human UGT1A9-mediated glucuronidation expressed in baculovirus infected insect sf9 cells incubated for 5 mins prior to UDPGA addition measured after 5 to 30 mins by LC-UV analysis. In kind it is ADME. In outline:
as §1

Data set [8] addresses T3, UDP-glucuronosyltransferase 2B15 (Homo sapiens, UniProt P54855).
T3 sequence (P54855 whole entry): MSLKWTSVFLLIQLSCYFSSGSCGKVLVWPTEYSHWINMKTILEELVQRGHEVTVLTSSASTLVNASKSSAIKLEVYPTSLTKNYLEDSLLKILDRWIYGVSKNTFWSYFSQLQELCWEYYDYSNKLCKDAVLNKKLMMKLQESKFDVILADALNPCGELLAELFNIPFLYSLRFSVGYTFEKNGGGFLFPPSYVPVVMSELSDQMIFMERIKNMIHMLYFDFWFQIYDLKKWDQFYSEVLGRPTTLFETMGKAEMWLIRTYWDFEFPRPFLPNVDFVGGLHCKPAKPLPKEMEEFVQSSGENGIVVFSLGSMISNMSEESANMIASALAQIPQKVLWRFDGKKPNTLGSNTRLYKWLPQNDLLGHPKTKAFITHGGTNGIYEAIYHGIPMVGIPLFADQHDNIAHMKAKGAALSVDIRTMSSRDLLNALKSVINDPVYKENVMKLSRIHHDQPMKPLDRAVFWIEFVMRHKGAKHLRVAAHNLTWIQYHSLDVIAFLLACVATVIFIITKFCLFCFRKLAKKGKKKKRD
The data set is described as follows: Drug metabolism assessed as human UGT2B15-mediated glucuronidation expressed in baculovirus infected insect sf9 cells incubated for 5 mins prior to UDPGA addition measured after 5 to 30 mins by LC-UV analysis. The format is ADME. In a few lines: as §1

Data set [9] deals with T4, UDP-glucuronosyltransferase 2B17 (Homo sapiens, UniProt O75795).
T4 sequence (O75795 whole entry): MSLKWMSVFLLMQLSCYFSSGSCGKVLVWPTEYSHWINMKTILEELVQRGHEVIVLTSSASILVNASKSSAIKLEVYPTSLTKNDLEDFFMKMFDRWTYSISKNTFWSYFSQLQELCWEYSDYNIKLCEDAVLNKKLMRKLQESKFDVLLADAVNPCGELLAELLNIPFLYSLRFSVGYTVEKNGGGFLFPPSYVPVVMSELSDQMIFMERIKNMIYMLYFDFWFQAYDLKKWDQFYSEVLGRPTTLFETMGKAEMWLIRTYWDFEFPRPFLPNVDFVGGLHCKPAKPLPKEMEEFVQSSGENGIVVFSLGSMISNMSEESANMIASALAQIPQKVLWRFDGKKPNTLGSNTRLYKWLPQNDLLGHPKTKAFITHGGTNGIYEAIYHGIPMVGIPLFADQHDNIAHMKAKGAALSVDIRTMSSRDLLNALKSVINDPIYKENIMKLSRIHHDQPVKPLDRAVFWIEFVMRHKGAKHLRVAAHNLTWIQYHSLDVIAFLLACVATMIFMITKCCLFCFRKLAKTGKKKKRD
Put plainly: Drug metabolism assessed as human UGT2B17-mediated glucuronidation expressed in baculovirus infected insect sf9 cells incubated for 5 mins prior to UDPGA addition measured after 5 to 30 mins by LC-UV analysis. In kind it is ADME. In outline:
as §1

On to `O=C(Nc1ccc(Cl)c(O)c1)Nc1ccc(Cl)c(Cl)c1`, for which, in [1], the Retention_time is on record as 4.61 min. Besides, the Drug metabolism with Liver microsome turned out to be 5200 pmol/min/mg; in data set [2], 9500 pmol/min/mg; in data set [3], 14700 pmol/min/mg; in data set [4] it was 4200 pmol/min/mg; in data set [5] it was 7100 pmol/min/mg; in data set [6] it was 9400 pmol/min/mg. Also, the Drug metabolism in [7] is recorded as 840 pmol/min/mg; in [8], “metabolite_not_detected”; in data set [9] it was “metabolite_not_detected”.

Consider `O=C(Nc1ccc(Cl)cc1)Nc1cc(Cl)c(Cl)cc1O`, for which, in data set [1], the Retention_time came to 7.45 min. In addition, the Drug metabolism with Liver microsome amounted to 8500 pmol/min/mg; in data set [2] it was 16300 pmol/min/mg; in data set [3], 7900 pmol/min/mg; in data set [4] it was 7700 pmol/min/mg; in data set [5], 3900 pmol/min/mg; in data set [6] it was 5000 pmol/min/mg. The values for the Drug metabolism in [7], in data set [8] and in data set [9] were 2400 pmol/min/mg, “metabolite_not_detected” and “metabolite_not_detected”, respectively.

Turning to `O=C(Nc1ccc(Cl)c(Cl)c1)Nc1ccc(Cl)cc1O`, in data set [1], the Retention_time worked out at 6.81 min. Also, the Drug metabolism in the data set with Liver microsome is given as 2700 pmol/min/mg; in data set [2] it was 22800 pmol/min/mg; in data set [3], 2600 pmol/min/mg; in data set [4], 5600 pmol/min/mg; in data set [5], 5700 pmol/min/mg; in [6] it was 5700 pmol/min/mg. Moreover, the Drug metabolism in data set [7] is recorded as 1200 pmol/min/mg; in [8], “metabolite_not_detected”; in data set [9] it was “metabolite_not_detected”.
